Compound activity (PubChem BioAssay)
CXCR6 inh: CXCR6 receptor inhibitors, primary screen, cell-based, beta-arrestin, luminescence, CHO-K1 PathHunter, 1536-well. inhibition, % at 20 µM. C-X-C chemokine receptor type 6 (Homo sapiens), O00574. actives 0.36% (n = 360,000); in the data active means inhibition above about 34%, passing the limit was not always enough;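 further: antagonist mode with CXCL16 agonist at 10 nM final; 0% = 10 nM CXCL16 with DMSO and 100% = unstimulated wells without agonist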
CCR6 antagonist: CCR6 receptor antagonists, primary screen, cell-based, CHO-K1, luminescence, beta-arrestin, uHTS | CHO-K1 CCR6 PathHunter beta-arrestin, CCL20-stimulated | inhibition, % at 20 µM | actives 0.49% (n = 340,000) | AID 493098, 2011;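 active means compounds whose inhibition of the agonist-driven luminescence signal at 20 µM reaches about 50%, limit read from the data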;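 further: cells stimulated with CCL20 at 14 nM final; plate controls were DMSO with CCL20 for no effect and DMSO without agonist for full effect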
Target sequence (P51684 whole entry, looked up): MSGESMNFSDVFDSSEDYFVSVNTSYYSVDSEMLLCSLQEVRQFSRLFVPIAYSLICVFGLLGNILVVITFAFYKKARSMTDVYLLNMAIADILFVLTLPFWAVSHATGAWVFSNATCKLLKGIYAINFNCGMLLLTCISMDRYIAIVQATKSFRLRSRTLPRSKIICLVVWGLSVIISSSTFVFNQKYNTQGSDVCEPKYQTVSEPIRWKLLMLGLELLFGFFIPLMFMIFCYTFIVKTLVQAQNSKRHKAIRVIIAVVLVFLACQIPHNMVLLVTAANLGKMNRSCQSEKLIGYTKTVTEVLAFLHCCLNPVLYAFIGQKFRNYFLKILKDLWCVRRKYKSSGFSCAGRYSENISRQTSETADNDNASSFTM
APJ antagonist: antagonists of human apelin receptor APJ, primary screen, CHO-K1 cells, beta-arrestin complementation, luminescence | P35414 | inhibition, % at 20 µM | actives 0.32% (n = 330,000) | AID 2521, 2010;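 active means inhibition above about 40% at 20 µM, limit read from the data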;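 further: cells challenged with 10 nM apelin-13 agonist together with compound; plate controls were apelin-13 plus DMSO wells for no effect and DMSO wells lacking apelin-13 for full effect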
B2AR ag: beta2AR agonists driving receptor internalization, primary screen, cell-based, FAP fluorogen, flow cytometry; response, % (no concentration beside the values); actives 0.43% (n = 340,000); Am2.2-beta2AR cells;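 active means response above a set limit, near 3 SD of response in nonfluorescent compounds, cut at about 42% in these data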
PfG6PD inh: PfG6PD enzyme inhibitors, primary screen, biochemical, fluorescence intensity, uHTS; inhibition, % at 20 µM; actives 0.78% (n = 350,000); AID 504690, 2011; PfGluPho enzyme, NADPH resazurin-diaphorase fluorescence;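 active means inhibition reaching at least a set limit at 20 µM in the primary screen, cut at about 59% in these data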;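 further: 0% = DMSO wells with substrate and 100% = DMSO wells lacking glucose-6-phosphate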
APJ ag: agonists of human apelin receptor APJ, primary screen, CHO-K1 cells, PathHunter beta-arrestin, luminescence; activation, % at 20 µM; 0% DMSO wells, 100% apelin; P35414; AID 2520, 2010; actives 0.11% (n = 330,000);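 active means activation more than six SD over the plate average, tested at 20 µM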;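 further: 0% = DMSO alone and 100% = apelin-13 at 10 nM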
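Test system: CHO-K1 APJ beta-arrestin complementation cell line | Compound: Single test compound dose, 20 µM final, 1% DMSO | Incubation: Compound 90 min 25 °C, reagent 1 h | Measured by: beta-gal luminescence | Read-out basis: APJ–arrestin association signal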
CXCR6 confirm: CXCR6 receptor antagonists, confirmation, cell-based, single concentration, beta-arrestin, luminescence; shares compounds with CXCR6 inh; CHO-K1 CXCR6 PathHunter beta-arrestin; inhibition, % at 20 µM; actives 65% (n = 700); AID 602409, 2012;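 active means mean inhibition over four retests above 40%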;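 further: receptor stimulated with 10 nM CXCL16 agonist; beta-galactosidase fragment complementation upon beta-arrestin recruitment to receptor; plate controls were CXCL16 plus DMSO for no effect and DMSO without CXCL16 for full effect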
Starred values were filed as active, the others as inactive; x = no result shown. Only some compounds are listed: those with a hit (about 1.7% of all), similar ones and a draw of the others.

SMILES	CXCR6 inh	CCR6 antagonist	APJ antagonist	B2AR ag	PfG6PD inh	APJ ag	CXCR6 confirm
O=C(c1ccc(Br)s1)N1CCN(c2ncccn2)CC1	41*	6	-9	-12	-1	-5	3
COCCN1C(=O)COc2ccccc2C1C(=O)NC1CCCC1 (stereo unspecified)	-3	x	x	x	x	x	x
C#CCOCCOCCOCCNc1nc(N2CCN(C(=O)CCCCCCCCCCNC(=O)[C@H](CCCCN)n3cc(CCCC(=O)O)nn3)CC2)nc(N2CCN(C(=O)CCCCCCCCCCNC(=O)[C@@H]([C@H](C)O)n3cc(C)nn3)CC2)n1	7	-3	-2	4	9	-2	x
CCC(=O)OCCNc1cc(Sc2nccn2C)c2nonc2c1[N+](=O)[O-]	102*	112*	x	83*	29	x	104*
C=CC[C@@H](CC(=O)N(CCO)Cc1ccccc1)C(=O)N[C@@H](COC(=O)[C@@H](CC=C)Cc1ccc(F)cc1)Cc1ccccc1	42*	28	5	2	15	-5	23
CC(=O)Nc1ccc(Sc2ccc([N+](=O)[O-])o2)cc1	52*	57*	x	38	14	x	60*
COc1ccc(OCCCC(=O)N2CCN(S(=O)(=O)c3cccc(F)c3)CC2)cc1	-9	10	11	5	0	-3	x
CC(=O)c1ccc(N(CC(=O)NC2CCCC2)C(=O)CCC(=O)Nc2cc(C)on2)cc1	4	7	-2	2	-11	-1	x
O=C(Nc1ccc(NC(=O)c2cccc([N+](=O)[O-])c2)cc1)c1cccc([N+](=O)[O-])c1	7	20	-6	-8	7	3	x
CC[N+]1(C)CCC(O)(/C=C/c2ccccc2)C(C(=O)/C=C/c2ccccc2)C1 (stereo unspecified)	40*	63*	x	10	38	x	68*
Clc1ccc(-c2nc3ccccn3c2CN2CCCCC2)cc1	4	24	11	-12	-5	-3	x
O=C1NC[C@H](c2ccccc2)OC(=O)[C@@H](Cc2ccc(F)cc2)CC/C=C/C[C@@H]1CC(=O)N(CCO)Cc1ccccc1	55*	62*	x	-3	-6	x	45*
CCc1ccccc1OCC(=O)Nc1nc(-c2cccnc2)cs1	51*	76*	17	-1	0	-4	64*
CC1(C)Cc2ccccc2C(NNC(=O)c2ccccn2)=N1	45*	28	22	27	43	-6	41*
COc1cc(/C=N/N=C(N)N)ccc1OCc1ccc(Cl)cc1	-5	14	-29	38	11	18	x
Cc1cccc(NC(=S)NNc2cccc(Cl)c2)c1	-19	14	-19	1	38	4	x
CN(C(=O)c1cccc(NC(=O)Cc2cccc(NC(=O)C3CCN(C(=O)C4CCCC4)CC3)c2)c1)C1CC1	-3	0	x	-3	-6	x	x
O=C(C=P(c1ccccc1)(c1ccccc1)c1ccccc1)c1ccccc1-c1ccccc1C(=O)C=P(c1ccccc1)(c1ccccc1)c1ccccc1	71*	88*	x	104*	26	x	39
CCn1cc(CN2CCC(n3nccc3NC(=O)c3cccc(F)c3)CC2)cn1	-3	-3	-30	-7	-4	-1	x
C=CCN(CC=C)C(=S)NC(=O)c1ccc(C)c(Br)c1	49*	46	32	6	-2	-3	54*
Cc1ccc(NC(=O)CSCC(=O)NCc2cccc(C(F)(F)F)c2)cc1	4	9	12	0	14	0	x
CC(Oc1ccc(F)cc1)C(=O)Nc1nc(-c2ccccn2)cs1 (stereo unspecified)	67*	71*	-2	0	12	-7	87*
COc1ccccc1NC(=O)C1=C(C)N(c2ccccc2)C(=S)NC1c1cccc(C(F)(F)F)c1 (stereo unspecified)	16	6	9	8	5	-1	x
C=CCN1[C@H](COCc2ccccc2)C=CS1(=O)=O	-2	x	x	x	x	x	x
FC(F)Oc1ccccc1/C=N/n1cnc2ccccc21	50*	0	-3	5	17	-4	8
SMILES	CXCR6 inh	CCR6 antagonist	APJ antagonist	B2AR ag	PfG6PD inh	APJ ag	CXCR6 confirm
C[C@@H]1Cn2cnc(C(=O)N[C@@H](C)c3ccccc3)c2C(=O)N1	0	x	x	x	24	x	x
O=[N+]([O-])c1ccccc1S(=O)c1ccccc1[N+](=O)[O-]	-13	x	x	x	x	x	x
CCOC(=O)c1cc([N+](=O)[O-])cc([N+](=O)[O-])c1Sc1ncnc2nc[nH]c12	45*	x	x	39	47	x	33
O=C(Nc1ccccc1Oc1ccccc1)[C@@H]1O[C@H](CO)[C@H](O)[C@H](O)[C@H]1O	57*	x	x	x	x	x	71*
O=C(NNc1c2ccccc2nc2ccccc12)c1ccccc1Cl	22	34	-3	-10	-13	-5	x
COc1cc([N+](=O)[O-])cc(/C=N/NC(=O)c2cccnc2)c1O	19	16	24	1	-14	-6	x
COC(=O)[C@H](CCSC)NC(=O)Nc1ccc(OC)cc1OC	77*	-1	25	-9	-8	-3	-2
O=C1C=CC2(C=C1)O[C@H](Cc1ccccc1)[C@@H](Cc1ccccc1)O2	76*	94*	x	38	37	x	71*
CSCC[C@H](N)C(=O)N1CCC(C(=O)N[C@H](C(=O)NCc2ccccc2F)C(C)C)CC1	1	-4	6	1	15	-2	x
COc1ccccc1-c1noc(CCC(=O)Nc2cccc(C)c2)n1	62*	21	9	0	29	-4	-5
CC1=CC(=O)C=C(C)C1=NOC(=O)/C=C\c1ccccc1	-5	14	6	7	35	2	x
O=C(COC(=O)C1CCN(S(=O)(=O)c2cccs2)CC1)c1cc2ccccc2o1	34*	74*	37	-2	-22	-12	42*
CCC1NC(=O)c2cc3ccccc3cc2-n2c1nc1cc(C)cc(C)c1c2=O (stereo unspecified)	60*	x	x	x	13	x	7
COc1cccc(C(CNC(=O)c2ccc(Cl)c(S(=O)(=O)N3CCCC3)c2)N(C)C)c1 (stereo unspecified)	-1	15	-4	4	6	-1	x
Cc1cc(C)c(OCC(=O)Nc2nc(-c3ccccn3)cs2)c(C)c1	52*	x	-9	13	-2	-4	39
